How the values were obtained:
Rattus norvegicus [1] = assay: Hypocholesterolemic activity in rat assessed as [14C]palmitic acid level in lung at 10 mg/kg/day administered for 1 week measured after 22 hrs on day 7 by scintillation counting analysis (reference value: 0.53 +/- 0.15%); assay type: functional
How it was run: (§1)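 Male Sprague-Dawley rats on lab chow dosed orally once daily for 1 week at 10 mg/kg/day, suspended in 1% CMC, or given vehicle alone. On day 7, 5 μCi [1-14C]palmitic acid given orally. Killed after 22 hr; organs made into 10% water homogenates. Aliquots of 0.1 cc of homogenate, urine, blood or feces were digested and scintillation counted. Output is % of dose per tissue, N = 6.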

Rattus norvegicus [2] = assay: Effect on food intake in rat at 5 mg/kg/day measured during first week (reference value: 19.1 +/- 1.7 gms); assay type: ADME, organism-based; conditions: in vivo
How it was run: (§2)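 Male rats dosed orally at 1, 5, 10 or 50 mg/kg/day in 1% CMC. Average food intake in grams per rat per week measured over a 2-week period, first and second weeks reported separately. N = 8, Student's t test against the 1% CMC control.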

Rattus norvegicus [3] = assay: Effect on brain weight in rat at 5 mg/kg/day administered for 16 days measured 24 hrs after last drug dosage relative to total body weight (reference value: 0.67 +/- 0.05%); assay type: ADME, organism-based; conditions: in vivo
Rattus norvegicus [4] = assay: Effect on food intake in rat at 10 mg/kg/day measured during first week (reference value: 19.1 +/- 1.7 gms); assay type: ADME, organism-based; conditions: in vivo; how it was run: as §2
Rattus norvegicus [5] = assay: Effect on kidney weight in rat at 50 mg/kg/day administered for 16 days measured 24 hrs after last drug dosage relative to total body weight (reference value: 0.92 +/- 0.04%); assay type: ADME, organism-based; conditions: in vivo
Rattus norvegicus [6] = assay: Hypocholesterolemic activity in rat assessed as [14C]cholesterol level in heart at 10 mg/kg/day administered for 1 week measured after 22 hrs on day 7 by scintillation counting analysis (reference value: 0.39 +/- 0.13%); assay type: functional
How it was run: (§3)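 Male rats were dosed orally for 1 week (10 mg/kg/day) or with 1% CMC. On day 7 they received 5 μCi [4-14C]cholesterol orally and were killed after 22 hr. Organs were homogenized (10% in water); 0.1-cc aliquots of homogenate, urine, blood or feces were digested with Protosol. Samples were counted in toluene/Triton X-100 (2:1) scintillant with 0.4% PPO and 0.01% POPOP. Results are % of dose per tissue, N = 6.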

Rattus norvegicus [7] = assay: Effect on body weight in rat at 1 mg/kg/day administered for 16 days measured on day 16 (reference value: 233 +/- 16 gms); assay type: ADME, organism-based; conditions: in vivo, 384 h
How it was run: (§4)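 Male Sprague-Dawley rats with chow and water ad libitum. Compound suspended in 1% CMC-water and given orally by intubation needle at 11:00 a.m., 1, 5, 10 or 50 mg/kg/day, for 16 days. Body weight (g) recorded on days 0, 7 and 16. N = 8.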

Rattus norvegicus [8] = assay: Hypocholesterolemic activity in [14C]palmitic acid-treated rat assessed as increase in free fatty acid accumulation in liver at 10 mg/kg/day administered for 1 week by scintillation counting analysis; assay type: functional
Rattus norvegicus [9] = assay: Effect on liver weight in rat at 50 mg/kg/day administered for 16 days measured 24 hrs after last drug dosage relative to total body weight (reference value: 4.22 +/- 0.29%); assay type: ADME, organism-based; conditions: in vivo
Rattus norvegicus [10] = assay: Effect on body weight in rat at 1 mg/kg/day administered for 16 days measured on day 7 (reference value: 173 +/- 12 gms); assay type: ADME, organism-based; conditions: in vivo, 384 h; how it was run: as §4
Rattus norvegicus [11] = assay: Hypocholesterolemic activity in rat assessed as [14C]cholesterol level in chyme at 10 mg/kg/day administered for 1 week measured after 22 hrs on day 7 by scintillation counting analysis (reference value: 8.72 +/- 4.95%); assay type: functional; how it was run: as §3
Rattus norvegicus [12] = assay: Effect on food intake in rat at 10 mg/kg/day measured during second week (reference value: 23.4 +/- 1.8 gms); assay type: ADME, organism-based; conditions: in vivo; how it was run: as §2
Rattus norvegicus [13] = assay: Effect on spleen weight in rat at 1 mg/kg/day administered for 16 days measured 24 hrs after last drug dosage relative to total body weight (reference value: 0.55 +/- 0.12%); assay type: ADME, organism-based; conditions: in vivo
Rattus norvegicus [14] = assay: Hypocholesterolemic activity in rat assessed as [14C]palmitic acid level in feces at 10 mg/kg/day administered for 1 week measured after 22 hrs on day 7 by scintillation counting analysis (reference value: 75.52 +/- 6.21%); assay type: functional; how it was run: as §1
Rattus norvegicus [15] = assay: Hypocholesterolemic activity in rat assessed as [14C]palmitic acid recovery at 10 mg/kg/day administered for 1 week measured after 22 hrs on day 7 by scintillation counting analysis (reference value: 98%); assay type: functional; how it was run: as §1
Rattus norvegicus [16] = assay: Effect on body weight in rat at 50 mg/kg/day administered for 16 days measured on day 7 (reference value: 173 +/- 12 gms); assay type: ADME, organism-based; conditions: in vivo, 384 h; how it was run: as §4
Rattus norvegicus [17] = assay: Hypocholesterolemic activity in rat assessed as [14C]palmitic acid level in blood at 10 mg/kg/day administered for 1 week measured after 22 hrs on day 7 by scintillation counting analysis (reference value: 0.11 +/- 0.06%); assay type: functional
Rattus norvegicus [18] = assay: Effect on RNA content in rat liver at 10 mg/kg/day administered for 16 days (reference value: 100 +/- 8%); assay type: ADME, organism-based; conditions: in vivo, 384 h
Rattus norvegicus [19] = assay: Increase in lipase level in rat serum at 10 mg/kg/day administered for 16 days (reference value: 100 +/- 39%); assay type: functional
How it was run: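 Male Sprague-Dawley rats dosed orally at 10 mg/kg/day in 1% CMC for 16 days. Serum lipase was measured with a commercial serum lipase kit. Expressed as percent of vehicle control, N = 8.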

Rattus norvegicus [20] = assay: Effect on brain weight in rat at 1 mg/kg/day administered for 16 days measured 24 hrs after last drug dosage relative to total body weight (reference value: 0.67 +/- 0.05%); assay type: ADME, organism-based; conditions: in vivo
Rattus norvegicus [21] = assay: Hypocholesterolemic activity in rat assessed as [14C]cholesterol level in large intestine at 10 mg/kg/day administered for 1 week measured after 22 hrs on day 7 by scintillation counting analysis (reference value: 19.12 +/- 5.62%); assay type: functional; how it was run: as §3
Rattus norvegicus [22] = assay: Hypocholesterolemic activity in Sprague-Dawley rat assessed as serum cholesterol level at 10 mg/kg/day, po administered via intubation measured on day 16 by Liebermann-Burchard reaction (reference value: 100%); assay type: functional
Rattus norvegicus [23] = assay: Hypocholesterolemic activity in rat assessed as [14C]cholesterol level in stomach at 10 mg/kg/day administered for 1 week measured after 22 hrs on day 7 by scintillation counting analysis (reference value: 8.87 +/- 4.00%); assay type: functional; how it was run: as §3
Rattus norvegicus [24] = assay: Hypocholesterolemic activity in rat assessed as [14C]palmitic acid level in chyme at 10 mg/kg/day administered for 1 week measured after 22 hrs on day 7 by scintillation counting analysis (reference value: 0.41+/- 0.17%); assay type: functional; how it was run: as §1
Rattus norvegicus [25] = assay: Effect on vas deferens and epididymis weight in rat at 10 mg/kg/day administered for 16 days measured 24 hrs after last drug dosage relative to total body weight (reference value: 0.22 to 0.24%); assay type: ADME, organism-based; conditions: in vivo
Rattus norvegicus [26] = assay: Hypocholesterolemic activity in rat assessed as [14C]cholesterol level in small intestine at 10 mg/kg/day administered for 1 week measured after 22 hrs on day 7 by scintillation counting analysis (reference value: 22.09 +/- 5.68%); assay type: functional; how it was run: as §3
Rattus norvegicus [27] = assay: Effect on testes weight in rat at 1 mg/kg/day administered for 16 days measured 24 hrs after last drug dosage relative to total body weight (reference value: 1.08 +/- 0.08%); assay type: ADME, organism-based, Testis; conditions: in vivo

## Cc1ccc(OCC(=O)COc2ccc(C)cc2)cc1
Rattus norvegicus [1]
  Activity: 0.5%
Rattus norvegicus [2]
  Activity: 18.8 g
Rattus norvegicus [3]
  Activity: 0.73%
Rattus norvegicus [4]
  Activity: 18.2 g
Rattus norvegicus [5]
  Activity: 0.88%
Rattus norvegicus [6]
  Activity: 0.58%
Rattus norvegicus [7]
  Activity: 234 g
Rattus norvegicus [8]
  Activity: 10%
Rattus norvegicus [9]
  Activity: 4.57%
Rattus norvegicus [10]
  Activity: 166 g
Rattus norvegicus [11]
  Activity: 9.21%
Rattus norvegicus [12]
  Activity: 28.6 g
Rattus norvegicus [13]
  Activity: 0.43%
Rattus norvegicus [14]
  Activity: 63.52%
Rattus norvegicus [15]
  Activity: 96.75%
Rattus norvegicus [16]
  Activity: 171 g
Rattus norvegicus [17]
  Activity: 0.03%
Rattus norvegicus [18]
  Activity: 104%
Rattus norvegicus [19]
  Activity: 222%
Rattus norvegicus [20]
  Activity: 0.74%
Rattus norvegicus [21]
  Activity: 12.84%
Rattus norvegicus [22]
  Activity: 58%
Rattus norvegicus [23]
  Activity: 3.36%
Rattus norvegicus [24]
  Activity: 2%
Rattus norvegicus [25]
  Activity: 0.24%
Rattus norvegicus [26]
  Activity: 22.56%
Rattus norvegicus [27]
  Activity: 1.12%
